Calls of active or inactive are those of the source.
What was measured:
Format in all cases: functional, organism-based
Settings in all cases: 25 M
Saccharomyces cerevisiae [1] = assay: Increase in UB14 mRNA level in delta snq2, delta pdr5 and delta erg6 knock out yeast YRP1 at 25 µM after 2 hrs by high-density oligonucleotide array
How it was run: (§1)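 Drug-sensitized S. cerevisiae cultures grown to late logarithmic phase, then exposed to 25 μM inhibitor for 2 h. Polyadenylated mRNA isolated, converted to biotin-labeled cRNA and hybridized to a set of four high-density arrays carrying more than 260,000 25-nucleotide oligomers. Transcripts scored as changed when they shifted more than twofold in triplicate hybridizations for each of two independent experiments.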

Saccharomyces cerevisiae [2] = assay: Effect on FAR1 gene expression in delta snq2, delta pdr5 and delta erg6 knock out yeast YRP1 assessed as change in mRNA level at 25 µM after 2 hrs by high-density oligonucleotide array; how it was run: as §1
Saccharomyces cerevisiae [3] = assay: Effect on HTA1 gene expression in delta snq2, delta pdr5 and delta erg6 knock out yeast YRP1 bearing cdc28-4 mutant allele assessed as change in mRNA level at 25 µM after 2 hrs by high-density oligonucleotide array
Saccharomyces cerevisiae [4] = assay: Upregulation of HSP26 gene expression in delta snq2, delta pdr5 and delta erg6 knock out yeast YRP1 at 25 µM after 2 hrs by high-density oligonucleotide array
How it was run: (§2)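 Drug-sensitized yeast strain grown to late logarithmic phase, then exposed to 25 μM inhibitor for 2 h. Polyadenylated mRNA was isolated and converted to biotin-labeled cRNA, which was hybridized to a set of four arrays carrying over 260,000 25-nucleotide oligomers. Transcripts changing more than twofold were scored, from triplicate hybridizations in each of two independent experiments.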

Saccharomyces cerevisiae [5] = assay: Induction of GPH1 gene expression in delta snq2, delta pdr5 and delta erg6 knock out yeast YRP1 bearing cdc28-4 mutant allele at 25 µM after 2 hrs by high-density oligonucleotide array
How it was run: (§3)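 cdc28-4 temperature-sensitive strain and its isogenic wild type were profiled at the permissive temperature of 25°C. Polyadenylated mRNA was converted to biotin-labeled cRNA and hybridized to high-density oligonucleotide arrays. Transcripts changing more than twofold were scored, from triplicate hybridizations of RNA from a single experiment.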

Saccharomyces cerevisiae [6] = assay: Effect on CTS1 gene expression in delta snq2, delta pdr5 and delta erg6 knock out yeast YRP1 assessed as change in mRNA level at 25 µM after 2 hrs by high-density oligonucleotide array; how it was run: as §1
Saccharomyces cerevisiae [7] = assay: Effect on YBR214w gene expression in delta snq2, delta pdr5 and delta erg6 knock out yeast YRP1 assessed as change in mRNA level at 25 µM after 2 hrs by high-density oligonucleotide array; how it was run: as §1
Saccharomyces cerevisiae [8] = assay: Upregulation of INO1 gene expression in delta snq2, delta pdr5 and delta erg6 knock out yeast YRP1 at 25 µM after 2 hrs by high-density oligonucleotide array; how it was run: as §2
Saccharomyces cerevisiae [9] = assay: Effect on ZMS1 gene expression in delta snq2, delta pdr5 and delta erg6 knock out yeast YRP1 bearing cdc28-4 mutant allele assessed as change in mRNA level at 25 µM after 2 hrs by high-density oligonucleotide array
Saccharomyces cerevisiae [10] = assay: Effect on HAC1 gene expression in delta snq2, delta pdr5 and delta erg6 knock out yeast YRP1 assessed as change in mRNA level at 25 µM after 2 hrs by high-density oligonucleotide array; how it was run: as §1
Saccharomyces cerevisiae [11] = assay: Effect on YBR147w gene expression in delta snq2, delta pdr5 and delta erg6 knock out yeast YRP1 bearing cdc28-4 mutant allele assessed as change in mRNA level at 25 µM after 2 hrs by high-density oligonucleotide array
Saccharomyces cerevisiae [12] = assay: Effect on ATR1 gene expression in delta snq2, delta pdr5 and delta erg6 knock out yeast YRP1 bearing cdc28-4 mutant allele assessed as change in mRNA level at 25 µM after 2 hrs by high-density oligonucleotide array
Saccharomyces cerevisiae [13] = assay: Downregulation of HTA2 mRNA expression in delta snq2, delta pdr5 and delta erg6 knock out yeast YRP1 at 25 µM after 2 hrs by high-density oligonucleotide array; how it was run: as §1
Saccharomyces cerevisiae [14] = assay: Upregulation of YER150w gene expression in delta snq2, delta pdr5 and delta erg6 knock out yeast YRP1 at 25 µM after 2 hrs by high-density oligonucleotide array; how it was run: as §2
Saccharomyces cerevisiae [15] = assay: Upregulation of HSP30 gene expression in delta snq2, delta pdr5 and delta erg6 knock out yeast YRP1 at 25 µM after 2 hrs by high-density oligonucleotide array; how it was run: as §2
Saccharomyces cerevisiae [16] = assay: Increase in HSP12 mRNA level in delta snq2, delta pdr5 and delta erg6 knock out yeast YRP1 at 25 µM after 2 hrs by high-density oligonucleotide array; how it was run: as §1
Saccharomyces cerevisiae [17] = assay: Induction of HAP4 gene expression in delta snq2, delta pdr5 and delta erg6 knock out yeast YRP1 bearing cdc28-4 mutant allele at 25 µM after 2 hrs by high-density oligonucleotide array; how it was run: as §3
Saccharomyces cerevisiae [18] = assay: Upregulation of YDL223c gene expression in delta snq2, delta pdr5 and delta erg6 knock out yeast YRP1 at 25 µM after 2 hrs by high-density oligonucleotide array; how it was run: as §2
Saccharomyces cerevisiae [19] = assay: Induction of HXT5 gene expression in delta snq2, delta pdr5 and delta erg6 knock out yeast YRP1 at 25 µM after 2 hrs by high-density oligonucleotide array; how it was run: as §2
Saccharomyces cerevisiae [20] = assay: Increase in CTT1 mRNA level in delta snq2, delta pdr5 and delta erg6 knock out yeast YRP1 at 25 µM after 2 hrs by high-density oligonucleotide array; how it was run: as §1
Saccharomyces cerevisiae [21] = assay: Effect on TFS1 gene expression in delta snq2, delta pdr5 and delta erg6 knock out yeast YRP1 assessed as change in mRNA level at 25 µM after 2 hrs by high-density oligonucleotide array; how it was run: as §1
Saccharomyces cerevisiae [22] = assay: Effect on YDR281C gene expression in delta snq2, delta pdr5 and delta erg6 knock out yeast YRP1 bearing cdc28-4 mutant allele assessed as change in mRNA level at 25 µM after 2 hrs by high-density oligonucleotide array
Saccharomyces cerevisiae [23] = assay: Effect on YKL071W gene expression in delta snq2, delta pdr5 and delta erg6 knock out yeast YRP1 bearing cdc28-4 mutant allele assessed as change in mRNA level at 25 µM after 2 hrs by high-density oligonucleotide array
Saccharomyces cerevisiae [24] = assay: Effect on CYC3 gene expression in delta snq2, delta pdr5 and delta erg6 knock out yeast YRP1 bearing cdc28-4 mutant allele assessed as change in mRNA level at 25 µM after 2 hrs by high-density oligonucleotide array
Saccharomyces cerevisiae [25] = assay: Induction of PCK1 gene expression in delta snq2, delta pdr5 and delta erg6 knock out yeast YRP1 at 25 µM after 2 hrs by high-density oligonucleotide array; how it was run: as §2
Saccharomyces cerevisiae [26] = assay: Down regulation of CLB2 mRNA expression in delta snq2, delta pdr5 and delta erg6 knock out yeast YRP1 assessed as change in mRNA level at 25 µM after 2 hrs by high-density oligonucleotide array; how it was run: as §1
Saccharomyces cerevisiae [27] = assay: Downregulation of CLB1 mRNA expression in delta snq2, delta pdr5 and delta erg6 knock out yeast YRP1 at 25 µM after 2 hrs by high-density oligonucleotide array; how it was run: as §1
Saccharomyces cerevisiae [28] = assay: Increase in PHO84 mRNA level in delta snq2, delta pdr5 and delta erg6 knock out yeast YRP1 at 25 µM after 2 hrs by high-density oligonucleotide array; how it was run: as §1
Saccharomyces cerevisiae [29] = assay: Upregulation of PDR15 gene expression in delta snq2, delta pdr5 and delta erg6 knock out yeast YRP1 at 25 µM after 2 hrs by high-density oligonucleotide array; how it was run: as §2
Saccharomyces cerevisiae [30] = assay: Downregulation of EGT2 mRNA expression in delta snq2, delta pdr5 and delta erg6 knock out yeast YRP1 at 25 µM after 2 hrs by high-density oligonucleotide array; how it was run: as §1

Measured: Activity

CC(C)n1cnc2/c(=N/c3cccc(Cl)c3)nc(NCCO)[nH]c21
active: all assays above

CN1CC[C@H](c2c(O)cc(O)c3c(=O)cc(-c4ccccc4Cl)oc23)[C@H](O)C1 [ALVOCIDIB]
active: all assays above
